Measurements published in PubChem BioAssay AID1515 (The Scripps Research Institute Molecular Screening Center, 2009).
Hit rate of the full screen: of about 220,000 compounds, about 440 (0.2%) were called active. The sample holds actives, similar compounds and a random draw of the others, so the mix is not that of the screen. Unmarked numbers belong to inactive results.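 Rule for the calls: active = inhibition above the campaign mean of all tested compounds plus 3 SD (cut at about 14% in these data); inactive = the rest.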

Biological target: Serine hydrolase RBBP9 (Homo sapiens) (UniProt O75884)
Sequence (O75884 whole entry, looked up): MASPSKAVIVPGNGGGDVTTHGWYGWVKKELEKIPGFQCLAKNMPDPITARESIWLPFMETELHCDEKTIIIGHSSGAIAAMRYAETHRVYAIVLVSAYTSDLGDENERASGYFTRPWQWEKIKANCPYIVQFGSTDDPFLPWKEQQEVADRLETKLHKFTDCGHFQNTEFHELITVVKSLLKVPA
Assay: blockers of RBBP9 serine hydrolase labeling – biochemical, fluorescence polarization, FP-Rh probe, HTS, primary screen (AID 1515);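 note: plate controls were DMSO wells with RBBP9 for no effect and wells lacking RBBP9 protein for full effect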
Details: recombinant RBBP9, FP-Rh probe fluorescence polarization; at 7.94 µM; stronger effect = higher value
In short: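 Measured by: FP readout at 525/598 nm; material: recombinant human RBBP9; also added: Serine-hydrolase probe FP-Rh, 375 nM pre-mixing; medium: Tris buffer pH 8.0, NaCl, Pluronic; replication: one well per compound; doses: one concentration, 7.94 µM nominal, 0.794% DMSO; timing: preincubation 30 min plus labeling 45 min at 25 °C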

Structure (SMILES)	inhibition
CC(C)(C)Nc1c(N)c(=O)oc2ccccc12	-7.21%
O=C(COc1ccc(Cl)cc1)N1CCN(c2cccc(C(F)(F)F)c2)CC1	-0.45%
Cc1cc(NC(=O)CSc2nccn2-c2ccc([N+](=O)[O-])cc2)no1	-5.53%
COc1cc(/C=C2/C(=O)ON=C2C)ccc1OCc1ccccc1F	-7%
CCC(=O)N1CCCc2ccccc21	16.1% (active)
CC(C)c1ccc(NC(=S)NNc2ccc(Cl)c(C(=O)O)c2)cc1	-0.79%
COc1cc(C2C(C(=O)OCCC#N)=C(C)NC3=C2S(=O)(=O)c2ccccc23)cc(OC)c1OC (configuration not stated)	21.6% (active)
COc1ccc(NS(=O)(=O)c2cc(NC(=O)CC(=O)c3ccc([N+](=O)[O-])cc3)ccc2C)cc1	28.9% (active)
Nn1c(Cc2cccc3ccccc23)nnc1SCC(=O)N1CC(=O)Nc2ccccc21	15.1% (active)
COc1ccc(-n2nnnc2SCC(=O)NCc2cccs2)cc1	-4.68%
O=C(c1c(Cl)cccc1Cl)N1CCN(c2cccc3[nH]ccc23)CC1	-7.2%
Cc1c(CCO)sc[n+]1CC(=O)OC12CC3CC(CC(C3)C1)C2	6.14%
Cc1nnc(SC(C(=O)Nc2cc(Cl)cc(Cl)c2)c2ccccc2)[nH]c1=O (configuration not stated)	-10.7%
COc1ccc(-c2noc(CN(C)S(=O)(=O)c3ccc(C)cc3)n2)cc1	-9.12%
Oc1cccc2ccc(/C=C/c3ccc(Br)s3)nc12	-6.67%
O=C(NNC1CC(=O)N(c2cccc(Cl)c2)C1=O)c1cccnc1 (configuration not stated)	-9.81%
CCNC(=S)NNC(=O)C1CCN(Cc2ccccc2)CC1	-3.59%
Cc1ccc(C(=O)N2CCN(S(=O)(=O)N3CCOCC3)CC2)cc1	0.85%
Cc1cc([N+](=O)[O-])nn1CC(=O)Nc1ccc(Cc2ccncc2)cc1	-7.35%
Cn1sc(=O)c2cc(S(=O)(=O)NC3CC3)ccc21	33.3% (active)
CCCC(=O)Nc1ccc2c(c1)nc(CCNC(=O)c1ccco1)n2C	-8.19%
Brc1cc(/C=N/n2cnnc2)oc1Br	-14.7%
O=C(c1ccc(F)cc1)N1CCC(n2nnc3ccccc32)CC1	1.82%
O=C(N/N=C/c1c(Cl)[nH]c2ccccc12)c1sc2ccccc2c1Cl	-18.2%
CCSc1ccccc1C(=O)Nc1ccc2c(c1)OCO2	-7.81%
CC(NCc1nc2ccccc2n1C)C12CC3CC(CC(C3)C1)C2 (configuration not stated)	1.94%

Structure (SMILES)	inhibition
O=C(CCCC(=O)N(CC(=O)NC1CCCC1)Cc1ccccc1Cl)Nc1ccccn1	16.9% (active)
Cc1ccc(C(O)P(=O)(OC(C)C)c2ccc(N(C)C)cc2)cc1 (configuration not stated)	-1.11%
CN1CCN(C(c2cc3cc4c(cc3[nH]c2=O)OCCO4)c2nnnn2C2CCCC2)CC1 (configuration not stated)	-9.4%
CCN(CC)C(=O)Oc1ccc(OC(=O)N(CC)CC)cc1	3.51%
CC(=O)NC1C(Oc2ccc(C=O)cc2)OC(COC(C)=O)C(OC(C)=O)C1OC(C)=O (configuration not stated)	-10.2%
Cc1cc(C#N)c(SCC(N)=O)nc1-c1ccc(F)cc1	-8.75%
O=C1CC(c2ccccc2)=NN1c1ccc([N+](=O)[O-])cc1	-12.2%
CCC(=O)Nc1ccc(C(=O)Nc2cccc(OC)c2)cc1	-4.79%
COCCN(Cc1nc(-c2ccc(C(F)(F)F)cc2)no1)C(C)C	15% (active)
C[N+](C)(C)CCOP(=O)([O-])OC[C@H](O)CO	0.46%
COc1cccc(-c2nn(-c3ccccc3)cc2/C=C(\C#N)C(=O)NCCCn2ccnc2)c1	-15%
COc1ccc(-c2nnn(Cc3nc(N)nc(N4CCCCC4)n3)n2)cc1	-9.6%
CC(C)c1ccc2c(c1)c(SC(C)(C)C)c(CC(C)(C)C(=O)O)n2Cc1ccc(Cl)cc1	5.23%
CCN(CC)C(=O)N1CCN(C(=O)c2ccc(C)cn2)CC1	18.9% (active)
COc1cccc(NCCC(=O)c2cccc([N+](=O)[O-])c2)c1	-8.98%
COC(=O)COc1ccc(C2NC(=O)NC(C)=C2C(=O)NCc2ccccc2)cc1OC (configuration not stated)	-2.89%
O=C1CN(C(=O)CN2C(=O)NC3(CCCCC3)C2=O)c2ccccc2N1	-4.87%
Cc1cc(C)c[n+](-c2nc3ccccc3nc2[N-]S(=O)(=O)c2cccs2)c1	-7.26%
CC1CCC(NS(=O)(=O)c2ccc3c(c2)n(C)c(=O)c(=O)n3C)CC1 (configuration not stated)	-2.22%
CC(C)(C)C1CCC(C(=O)Nc2cccnc2)CC1 (configuration not stated)	-3.33%
Cc1ccc(CN2CCN(Cc3ccccc3-c3ccco3)CC2CCO)o1 (configuration not stated)	-3.63%
COc1ccc(NC(C)=O)cc1NC(=O)CN1CCN(C2c3ccccc3-c3ccccc32)CC1	-0.61%
CC(C)OCCCNC(=O)CNC(=O)c1cccs1	14.6% (active)
CC(C)(C)C(=O)NC(NC(=S)Nc1ccc(S(N)(=O)=O)cc1)C(Cl)(Cl)Cl (configuration not stated)	-7.24%
COC(=O)CC(=O)N1CCN(c2ccc(Cl)c(Cl)c2)CC1	0.17%
COc1ccc(/C=N/NC(=O)c2ccccc2)cc1OS(=O)(=O)c1ccccc1	-7.38%

Structure (SMILES)	inhibition
Cc1cc([N+](=O)[O-])nn1Cc1ccc(F)cc1	16.8% (active)
Cc1ccc(C)c(Cn2cnc3c(oc4ccccc43)c2=O)c1	-1.77%
CC(C)OCC(O)CN1CCN(C(c2ccccc2)c2ccccc2)CC1 (configuration not stated)	2.7%
COc1cc(NC(=S)NCc2ccc(S(N)(=O)=O)cc2)cc(OC)c1	1.34%
COc1cccc(-n2nc(C(=O)N3CCN(Cc4ccccc4)CC3)c3ccccc3c2=O)c1	-0.83%
O=C(O)c1ccccc1-c1ccccc1C(=O)Nc1nccs1	-2.01%
Brc1ccc(-c2n(-c3ccccn3)c3ccccc3[n+]2-c2ccccn2)cc1	0.06%
COc1ccc(C(C[N+](=O)[O-])n2nc(C)cc2C)cc1 (configuration not stated)	-13.8%
C=CS(=O)c1sc(Cl)c(N2CCOCC2)c1[N+](=O)[O-] (configuration not stated)	17.3% (active)
COc1ccc(C2NC(=S)NC3=C2CCc2ccccc23)cc1OC (configuration not stated)	-1.09%
COc1ccc(C2CC(c3ccccc3)=NN2C(=O)CSc2nccc(=O)[nH]2)cc1 (configuration not stated)	-13.6%
CCN1C(=O)/C(=C\N2CCOCC2)SC1=S	-5.07%
Cc1cccc(C)c1Nc1c(-c2ccccc2O)nc2ncccn12	4.64%
CN(/C(=N/S(=O)(=O)c1cccs1)c1ccccc1)c1ccc(O)cc1	-5.39%
CC[n+]1c(C)n(-c2ccccc2)c2ccc(NC(C)=O)cc21	-7.36%
O=C(CSCc1ccccc1)N1CCc2ccccc21	-3.54%
CN(C)c1nnnn1-c1ccc(Cl)cc1	3.3%
COc1ccc(CCNC(=O)C(=O)Nc2ccc3nc4n(c(=O)c3c2)CCCCC4)cc1OC	6.2%
O=C(O)Cc1sc(-c2ccc(C(=O)O)cc2)nc1-c1ccccc1	-2.34%
COc1cccc(NC(=O)NCc2ccc(F)cc2)c1	-0.62%
CC(OC(=O)c1ccc(NS(=O)(=O)c2ccc3[nH]c(=O)[nH]c3c2)cc1)C(=O)Nc1cccc(Cl)c1Cl (configuration not stated)	-24.3%
COc1cc(/C=C2/C(=O)ON=C2C)ccc1OCc1cccc(F)c1	-10.5%
Cc1ccccc1NS(=O)(=O)CCCCC(Cl)(Cl)Cl	2.33%
O=C(C1CCCO1)N1CCN(C(=S)Nc2cccc(Cl)c2)CC1 (configuration not stated)	-9.39%
COc1ccccc1N1CCN(CC(=O)NCCc2ccc(S(N)(=O)=O)cc2)CC1	0.48%
